Screening data (PubChem)
In the library only some 3.7% were active in any assay of this set; here they are far more common.
Exocytosis inh: blocks lytic granule exocytosis; TALL-104 LAMP-1 surface exposure, flow cytometry; cells stimulated with thapsigargin and PMA; 0.66% of 360,000 active; AID 651702; inhibition, % at 10 µM;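 active means inhibition above about 55%, limit read from the data; inconclusive means no clear call, values can overlap the other calls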
EBI2 antag: antagonists of human EBI2 receptor | EBI2 beta-arrestin recruitment, luminescence, 7a,25-OHC stimulated | inhibition, % at 5 µM | 0.81% of 360,000 active; in the data active means inhibition above about 38%;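 further: enzyme fragment complementation signal reports receptor beta-arrestin coupling in cells; 0% = agonist plus DMSO wells and 100% = wells without agonist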
MC4R ag barr: human MC4R agonism via beta-arrestin | U2OS MC4R beta-arrestin complementation, luminescence; percent of melanotan II response, DMSO zero | P32245 | activation, % at 8.9 µM | 0.98% of 360,000 active;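 active means activation above a per-plate cutoff, the mean activation of sample wells on that plate plus 3 SD, cut at about 8% in these data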
Target sequence (P32245 whole entry, looked up): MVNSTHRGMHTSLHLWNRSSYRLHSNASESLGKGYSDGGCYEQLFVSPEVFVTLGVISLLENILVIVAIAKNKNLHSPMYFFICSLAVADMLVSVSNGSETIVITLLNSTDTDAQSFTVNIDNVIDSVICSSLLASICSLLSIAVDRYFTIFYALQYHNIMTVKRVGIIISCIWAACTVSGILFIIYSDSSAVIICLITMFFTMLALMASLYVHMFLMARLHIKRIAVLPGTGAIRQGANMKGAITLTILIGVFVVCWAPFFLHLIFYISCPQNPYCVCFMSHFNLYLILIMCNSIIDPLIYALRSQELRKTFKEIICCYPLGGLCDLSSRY
MC4R antagonist: human MC4R antagonism in cAMP assay; P32245; MC4R-expressing cells, MTII-stimulated cAMP, LANCE TR-FRET; inhibition, % at 6.5 µM; 0.48% of 360,000 active; AID 540295;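 active means inhibition above its plate's cutoff, the mean of tested wells on that plate plus 3 SD, cut at about 29% in these data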;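 further: 0% = Melanotan II alone and 100% = Melanotan II plus saturating MCL0020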
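System – human MC4R-expressing U2OS cells · Also added – Melanotan II · Dosing – one concentration, 6.5 µM nominal · Timing – 30-min compound, 1-h challenge, 1-h detection, room temperature · Measured by – Eu-cAMP/anti-cAMP TR-FRET, emission 671 nm · Replicates – singlicate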
Myeloid diff 2: promotes myeloid progenitor differentiation | ER-HoxA9 myeloid progenitors, lysozyme-GFP differentiation, flow cytometry | AID 624256 | 1% of 360,000 active | calls only at 10 µM;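 active means normalized GFP-positive differentiation at or above the plate's own cutoff, the solvent-only control mean plus 3 SD; inconclusive means no clear call, values can overlap the other calls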;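 further: cells exposed to compound for four days before flow analysis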
* hit, by the source's call; i = inactive; ? = inconclusive; · = no result shown; + = active, no number.

SMILES	Exocytosis inh	EBI2 antag	MC4R ag barr	MC4R antagonist	Myeloid diff 2
O=C(NCc1ccc(OC(F)(F)F)cc1)C1CC(c2ccc(C(F)(F)F)cc2)=NO1 (stereo not drawn)	6	-3	5	5	i
CSc1ccc(C2=C/C(=C3/SC(=S)NC3=O)c3ccccc3O2)cc1	-3	-2	0	-2	+
CCOc1ccc(NC(=O)NCCCCc2ccccc2)cc1	-1	-2	9.0*	-1	i
Cc1ccc(NC(=O)c2ccccc2OCC(=O)c2ccccc2)cc1	4	-14	8.6*	18	i
CC(=O)N1CSCC1C(=O)NNS(=O)(=O)c1cccc(C(F)(F)F)c1 (stereo not drawn)	4	-5	-3	4	i
Cc1ccc(N2CC(C(=O)Nc3ccccc3OC(F)F)CC2=O)cc1 (stereo not drawn)	14	6	-1	2	i
CCOc1ccc(NS(=O)(=O)c2cc(C(=O)NCCN3CCOCC3)ccc2C)cc1	-5	-4	-2	4	i
COc1cccc(CN2CCN(c3nc4nonc4nc3NC3CC3)CC2)c1	-1	17	1	-6	i
CC1(C)CC(Nc2ccc(Nc3ccccc3)cc2)CC(C)(C)N1	83*	5	-3	-13	i
OCC(O)C1OC(Nc2ccc(Cl)cc2)C(O)C1O (stereo not drawn)	2	3	-3	-6	+
CSc1ccc(Cl)c(C(=O)NCCOc2cc(C)ccc2C(C)C)c1	4	21	2	-1	i
COc1ccc2c(-c3ccccc3)cc(SCC(N)=O)nc2c1	2	2	0	-3	+
CC(=O)Nc1ccc(CN(C)c2c(C)nc3ccc(C(=O)N(C)Cc4ccco4)cn23)cc1	-12	-1	2	9	i
O=C(O)c1ccc(/C=C2/SC(=S)N(Cc3ccccc3)C2=O)cc1	-6	10	-1	7	+
O=C(Nc1ccccc1-c1nnc(SCc2ccc(Cl)cc2)o1)c1ccccc1	-2	-7	0	0	i
CCCCn1nnnc1C1(C)CCC(=O)N1CC(F)(F)F (stereo not drawn)	6	-1	·	·	i
CCc1ccc2nc3nc(C)cc(C)c3c(N)c2c1	13	-11	-1	10	+
Cc1ccccc1OCC(O)CN1CCN(c2ccc(Cl)cc2)CC1 (stereo not drawn)	-9	23	8.2*	8	i
COc1cc(C(=O)OCC(=O)NCc2ccc(F)cc2)ccc1OCC(C)C	2	-3	8.3*	-8	i
CN1CCN(c2sc(S(C)(=O)=O)nc2S(=O)(=O)c2ccc(Cl)cc2)CC1	6	-8	-1	2	i
CC(C)c1ccc(S(=O)(=O)Nc2ccc(-n3cnnn3)cc2)cc1	0	-6	-1	8	i
Cc1ccc(C(=O)NCC(=O)OCC(=O)c2c(N)n(C)c(=O)n(C)c2=O)cc1C	6	-8	-3	-4	i
CN(C)c1ccc(C=Nc2ccc(N(C)C)cc2)cc1	44	2	-2	-4	i
CCS(=O)(=O)N1Cc2cc(C(=O)N(C)C)nc(-c3cccc(-c4ccc(F)cc4)c3)c2[C@H]1CCO	0	-5	·	·	i
CC(=O)c1ccccc1NC(=O)COC(=O)C1=NN(c2ccccc2)C(=O)CC1	1	-5	0	3	i
SMILES	Exocytosis inh	EBI2 antag	MC4R ag barr	MC4R antagonist	Myeloid diff 2
O=C(OCn1ncc(Cl)c(Cl)c1=O)c1ccccc1Cl	27	51*	2	21	?
O=C(CSc1nnc(COc2ccc(Cl)cc2Cl)o1)Nc1ccccn1	-1	-17	8.9*	6	i
C[C@@H]1CN([C@H](C)CO)C(=O)CCCn2nncc2CO[C@H]1CN(C)Cc1ccc(O)cc1	1	2	-1	0	i
Cc1nc(NC(=O)c2ccc(-c3cc4ccccc4oc3=O)cc2)ccc1Br	-3	0	1	4	i
Nc1ccc(CN2CCCCCC2)cc1	-1	-1	-2	1	+
Cc1cccn2c(=O)c(/C=C(\C#N)C(=O)NC3CCS(=O)(=O)C3)c(Oc3ccccc3Cl)nc12 (stereo not drawn)	-2	16	-1	9	i
CN(C)CCCNCCCNC(=O)c1ccncc1	0	4	-1	12	+
COc1cc(NS(=O)(=O)c2ccc3c(c2)oc(=O)n3C)cc(OC)c1OC	-2	-7	-3	3	+
CNC(=O)/C(C#N)=C/c1c(N2CCCCCC2)nc2ccccn2c1=O	4	-4	0	5	+
C/C(CCc1ccccc1)=N\NC(=S)NCCc1ccccc1	91*	29	-1	-6	i
COc1ccc(/C=C\C(=O)O[C@@H]2C(O)C(O[C@@H]3OC(C)[C@H](O[C@@H]4OCC(O[C@H]5O[C@H](CO)[C@@H](O)C(O)C5O)C(O)C4O)C(O)C3O)[C@H](OC(=O)[C@]34CCC(C)(C)C[C@@H]3C3=CCC5[C@@]6(C)CC(O)C(O[C@@H]7OC(CO)C(O)[C@H](O)[C@H]7O)[C@@](C)(C(=O)O)C6CC[C@@]5(C)[C@]3(CO)CC4)O[C@H]2C)cc1 (stereo partly drawn)	11	-8	-1	66*	i
COc1ccccc1NS(=O)(=O)c1ccc(O)c(C(=O)OCC(=O)N2c3ccccc3CC2C)c1 (stereo not drawn)	-1	-8	2	12	+
COc1ccc(-c2noc(CCC(=O)N3CCN(c4cccc(OC)c4)CC3)n2)cc1	-9	3	1	-2	i
O=C1NC[C@@H](c2ccccc2)OC(=O)[C@H](Cc2ccc(F)cc2)C/C=C\C[C@H]1CC(=O)N(CCO)Cc1ccccc1	-3	4	-2	15	i
CCCCCn1c(NC(=O)c2ccco2)c(S(=O)(=O)c2ccc(C)cc2)c2nc3ccccc3nc21	14	7	8	4	+
CCOC(=O)c1cc(-c2ccc(OC)cc2)nc2c1c(C)nn2CCC(N)=S	14	25	-4	0	i
CC(=O)N[C@@H](Cc1c[nH]c2ccccc12)C(=O)NCc1ccccc1	-8	-2	-1	1	i
CN(CC(=O)Nc1ccccc1Br)C(=O)c1sccc1-c1ccccc1	-3	3	-2	4	i
COc1ccccc1N1N=C(c2ccc([N+](=O)[O-])cc2)CC1c1ccccc1 (stereo not drawn)	55	24	-1	17	+
Nc1c(C(=O)Nc2ccc(S(=O)(=O)N3CCCC3)cc2)sc2nc3cc4c(cc3cc12)CCC4	-2	-18	-1	19	+
